Activity calls are given as the source filed them. No cut-off for these calls is given here.
Tests used:
[1] = Cytotoxicity against African green monkey CV1 cells assessed as cell viability at 0.1 to 100 uM preincubated for 4 hrs measured after 24 hrs by MTT assay relative to control; type: cell-based, CV-1; conditions: chlorocebus aethiops, read-out: Activity
Method in brief: (§1)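 CV-1 cells were exposed to test samples at 0.1, 10 and 100 μM. Viability was read by MTT assay.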

[2] = Cytotoxicity against African green monkey CV1 cells assessed as reduction in cell viability preincubated for 4 hrs measured after 24 hrs by MTT assay relative to control; type: cell-based, CV-1; conditions: chlorocebus aethiops; method in brief: as §1
[3] = species on record: Bos taurus; assay: Displacement of ethidium bromide from calf thymus DNA by fluorescence binding assay
[4] = test system: Vesicular stomatitis virus; assay: Antiviral activity against Vesicular stomatitis virus at 0.2 to 620 uM after 24 hrs post infection relative to control; type: functional
[5] = Cytotoxicity against African green monkey CV1 cells assessed as viable cells at 10 uM after 110 hrs by real-time cell analysis relative to control; type: cell-based, CV-1; conditions: chlorocebus aethiops, read-out: Activity
Method in brief: (§2)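 CV-1 cell viability was monitored in real time on an xCelligence Real-Time Cell Analyzer. This ran in parallel with the plaque-forming assay, in which cells were pre-incubated with the compounds for 4 h before infection.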

[6] = Cytotoxicity against African green monkey CV1 cells assessed as viable cells at 5 uM after 110 hrs by real-time cell analysis relative to control; type: cell-based, CV-1; conditions: chlorocebus aethiops, read-out: Activity; method in brief: as §2
[7] = Cytotoxicity against African green monkey CV1 cells assessed as viable cells at 50 uM after 110 hrs by real-time cell analysis relative to control; type: cell-based, CV-1; conditions: chlorocebus aethiops, read-out: Activity; method in brief: as §2
[8] = Cytotoxicity against African green monkey CV1 cells assessed as viable cells at 1 uM after 110 hrs by real-time cell analysis relative to control; type: cell-based, CV-1; conditions: chlorocebus aethiops, read-out: Activity; method in brief: as §2
[9] = Selectivity index, ratio of CC50 for African green monkey CV1 cells to IC50 for Vaccinia virus LIVP harboring GFP infected in African green monkey CV1 cells; type: toxicity; conditions: read-out: Ratio CC50/IC50
[10] = test system: L929; assay: Induction of IFN-alpha activity in mouse L929 cells infected with Encephalomyocarditis virus at 10 uM preincubated with cells for overnight followed by viral infection by optical microscopic analysis; type: functional, cell-based

SMILES | viability at 24 h, up to 100 µM [1] [%] | CC50 at 24 h [2] [µM] | log Ka [3] | Activity [4] [%] | viability at 110 h, 10 µM [5] [%] | viability at 110 h, 5 µM [6] [%] | viability at 110 h, 50 µM [7] [%] | viability at 110 h, 1 µM [8] [%] | selectivity ratio [9] | Activity [10]
CCN(CCO)CCN1C(=O)c2cccc3cccc(c23)C1=O | 79 | 100 | – | – | – | – | – | – | – | –
CCN(CC)CCNC(=O)CCCn1c2ccccc2c2nc3ccccc3nc21 | 88 | 100 | 5.25 | – | – | – | – | – | – | –
O=C(CN1CCCCCC1)NN1C(=O)c2cccc3cccc(c23)C1=O | 97 | > 100 | 5.53 | – | – | – | – | – | – | –
CCN(CC)CCNCCn1c2ccccc2c2nc3ccccc3nc21 | 99 | > 100 | 6.82 | 73 | – | – | – | – | – | –
CN1CCN(CCn2c3ccccc3c3nc4ccccc4nc32)CC1 | 82 | 50 | 5.87 | 85 | – | – | – | – | – | –
CN(C)CCn1c2ccccc2c2nc3ccccc3nc21 | 62 | 10 | 5.93 | 75 | – | – | – | – | – | –
CN(C)CCCNC(=O)CCCn1c2ccccc2c2nc3ccccc3nc21 | 96 | > 100 | 5.09 | – | – | – | – | – | – | –
CCN(CC)CCCNCCn1c2ccccc2c2nc3ccccc3nc21 | 74 | 30 to 50 | 6.87 | 53 | 125 | 125 | 17.2 | 97.1 | – | –
CCCCN(CCO)CCN1C(=O)c2cccc3cccc(c23)C1=O | 70 | > 100 | – | – | – | – | – | – | – | –
O=C(Cn1c2ccccc2c2nc3ccccc3nc21)NCCN1CCOCC1 | 109 | > 100 | 5.13 | 50 | – | – | – | – | – | –
O=C(Cn1c2ccccc2c2nc3ccccc3nc21)NCCCN1CCOCC1 | 102 | > 100 | 5.32 | 60 | – | – | – | – | – | –
CCCCN(C)CCn1c2ccccc2c2nc3ccccc3nc21 | 92 | > 100 | 5.93 | 75 | – | – | – | – | – | –
COc1ccc2c(c1)c1nc3ccccc3nc1n2CCN1CCCCC1 | 79 | 100 to 170 | – | – | 96.9 | – | 75.6 | 108 | 34 | inactive
CN(C)CCOC(=O)CCCn1c2ccccc2c2nc3ccccc3nc21 | 94 | 100 | 5.56 | 75 | – | – | – | – | – | –
COC(=O)CN(C)CCCN1C(=O)c2cccc3cccc(c23)C1=O | 90 | > 100 | – | – | – | – | – | – | – | –
CN(C)CCCNC(=O)Cn1c2ccccc2c2nc3ccccc3nc21 | 84 | 100 to 500 | 5.2 | 50 | 131 | – | 90 | 104 | 50 | inactive
CCN(CC)CCCC(C)N1C(=O)c2cccc3cccc(c23)C1=O (configuration not stated) | 86 | 50 | 5.5 | – | – | – | – | – | – | –
O=C(Cn1c2ccccc2c2nc3ccccc3nc21)OCCN1CCCCC1 | 102 | > 100 | 5.39 | 50 | – | – | – | – | – | –
CCN(CC)CCNC(=O)Cn1c2ccccc2c2nc3ccccc3nc21 | 100 | > 100 | 5.03 | 75 | – | – | – | – | – | –
CCN(CC)CCn1c2ccc3ccccc3c2c2nc3ccccc3nc21 | – | – | 6.79 | 14 | – | – | – | – | – | –
CN(C)CCCCCCn1c2ccccc2c2nc3ccccc3nc21 | – | – | 5.81 | 82 | – | – | – | – | – | –

Reference: ChEMBL document CHEMBL4052722, “Virtual screening, synthesis and biological evaluation of DNA intercalating antiviral agents” (Bioorg Med Chem Lett, 2017)
